Test [1] concerns the target T1, Vasopressin receptor (Rattus norvegicus) (UniProt P48974+P30560+Q00788). The experiment in a line: Antivasopressor potency in terms of blood pressure response in rats anesthetized with urethane and pretreated with phenoxybenzamine. The class given is functional. The essentials: (§1)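 Rats anesthetized with urethane, pretreated with phenoxybenzamine; blood pressure responses recorded. USP posterior pituitary reference standard as agonist, given intravenously with antagonist. ED (nmol/kg) is the antagonist dose at which 2x units of agonist match the response to x units without antagonist, log-interpolated from doses above and below. In vivo pA2 uses assumed distribution volume 67 mL/kg.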

The target in test [2] is T1, Vasopressin receptor (Rattus norvegicus). The test is described as follows: Antiantidiuretic potency in terms of measuring changes in urine flow in water-loaded rats under ethanol anesthesia. The class given is functional. The essentials:
(§2)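 Water-loaded rats under ethanol anesthesia; urine flow followed. USP posterior pituitary reference standard as agonist, all injections intravenous. Effective dose (nmol/kg) is the antagonist dose reducing the response to 2x units of agonist to that of x units alone, interpolated on a log scale between bracketing doses. pA2 = negative log of ED divided by assumed distribution volume 67 mL/kg.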

For test [3], the target named is T2, Vasopressin receptor (Rattus norvegicus, UniProt P48974+P30560+Q00788). The test is described as follows: Antivasopressor potency in terms of negative logarithm of the effective doses divided by the estimated volume of distribution. The class given is functional. The essentials: as §1
In test [4] the target is T2, Vasopressin receptor. The test is described as follows: Antiantidiuretic potency in terms of negative logarithm of the effective doses divided by the estimated volume of distribution. The class given is functional, Urine. Put shortly:
as §2

In general, pA2 refers to a measure of antagonist potency on a negative log scale.

Where only a bound is given, the exact number is not on record here.

In the case of `CCOc1ccc(C[C@H]2NC(=O)CC3(CCCCC3)SSC[C@H](C(=O)NCCNC(=O)[C@@H](CCCN=C(N)N)NC(=O)[C@H](N)CCCN=C(N)N)NC(=O)[C@@H](CC(N)=O)NC(=O)[C@H](C(C)C)NC(=O)[C@@H](Cc3ccccc3)NC2=O)cc1`, the ED in test [1] is 0.86 nM/kg; in test [2] it was 1.8 nM/kg.

Turning to `CCOc1ccc(C[C@H]2NC(=O)CC3(CCCCC3)SSC[C@@H](C(=O)NCCNC(=O)[C@H](N)CCCN=C(N)N)NC(=O)[C@H](CC(N)=O)NC(=O)[C@H](C(C)C)NC(=O)[C@H](Cc3ccccc3)NC2=O)cc1`, the pA2 in test [3] is 8.15; in test [4], 7.95.

On to `CCOc1ccc(C[C@@H]2NC(=O)CC3(CCCCC3)SSC[C@@H](C(=O)NCCNC(=O)[C@@H](N)CCCN=C(N)N)NC(=O)[C@H](CC(N)=O)NC(=O)[C@H](C(C)C)NC(=O)[C@H](Cc3ccccc3)NC2=O)cc1`, for which the pA2 in test [3] was 7.97; in test [4], 6.39.

In the case of `CCOc1ccc(C[C@H]2NC(=O)CC3(CCCCC3)SSC[C@@H](C(=O)N3CCC[C@H]3C(=O)NCCNC(=O)[C@H](N)CCCN=C(N)N)NC(=O)[C@H](CC(N)=O)NC(=O)[C@H](C(C)C)NC(=O)[C@H](Cc3ccccc3)NC2=O)cc1`, the pA2 was 8.15 in test [3] and 7.92 in test [4].

On to `CCOc1ccc(C[C@H]2NC(=O)CC3(CCCCC3)SSC[C@@H](C(=O)N[C@@H](CCCN=C(N)N)C(=O)NCC(=O)NCCNC(=O)[C@@H](N)CCCN=C(N)N)NC(=O)[C@H](CC(N)=O)NC(=O)[C@H](C(C)C)NC(=O)[C@H](Cc3ccccc3)NC2=O)cc1`, for which the pA2 in test [3] was 7.96; in test [4], 7.87.

For the compound `CCOc1ccc(C[C@H]2NC(=O)CC3(CCCCC3)SSC[C@H](C(=O)NCCNC(=O)CN)NC(=O)[C@@H](CC(N)=O)NC(=O)[C@H](C(C)C)NC(=O)[C@@H](Cc3ccccc3)NC2=O)cc1`, the results for the ED in test [1] and in test [2] were 1.66 nM/kg and 18 nM/kg, respectively.

In the case of `CCOc1ccc(C[C@H]2NC(=O)CC3(CCCCC3)SSC[C@H](C(=O)N3CCCC3C(=O)NCCNC(=O)[C@@H](N)CCCCN)NC(=O)[C@@H](CC(N)=O)NC(=O)[C@H](C(C)C)NC(=O)[C@@H](Cc3ccccc3)NC2=O)cc1` (stereo partly drawn), the ED in test [1] was determined as 0.57 nM/kg; in test [2], 1.2 nM/kg.

On to `CCOc1ccc(C[C@H]2NC(=O)CC3(CCCCC3)SSC[C@H](C(=O)NCCNC(=O)[C@@H](N)CCCN=C(N)N)NC(=O)[C@@H](CC(N)=O)NC(=O)[C@H](C(C)C)NC(=O)[C@@H](Cc3ccccc3)NC2=O)cc1`, for which the results for the ED in test [1] and in test [2] were 0.47 nM/kg and 0.83 nM/kg, respectively.

In the case of `CCOc1ccc(C[C@H]2NC(=O)CC3(CCCCC3)SSC[C@H](C(=O)NCCNC(=O)C(N)CCCN=C(N)N)NC(=O)[C@@H](CC(N)=O)NC(=O)[C@H](C(C)C)NC(=O)[C@@H](Cc3ccccc3)NC2=O)cc1` (stereo partly drawn), the ED was 0.75 nM/kg in test [1] and 2.1 nM/kg in test [2].

As to `CCOc1ccc(C[C@H]2NC(=O)CC3(CCCCC3)SSC[C@H](C(=O)N[C@H](CCCN=C(N)N)C(=O)NCC(N)=O)NC(=O)[C@@H](CC(N)=O)NC(=O)[C@H](C(C)C)NC(=O)[C@@H](Cc3ccccc3)NC2=O)cc1`, the results for the ED in test [1] and in test [2] were 0.56 nM/kg and 1.1 nM/kg, respectively.

For `CCOc1ccc(C[C@H]2NC(=O)CC3(CCCCC3)SSC[C@H](C(=O)NCCN)NC(=O)[C@@H](CC(N)=O)NC(=O)[C@H](C(C)C)NC(=O)[C@@H](Cc3ccccc3)NC2=O)cc1`, the ED is 0.47 nM/kg in test [1] and 5.7 nM/kg in test [2].

As for `CCOc1ccc(C[C@H]2NC(=O)CC3(CCCCC3)SSC[C@H](C(=O)N3CCCC3C(=O)NCCNC(=O)[C@@H](N)CCCN=C(N)N)NC(=O)[C@@H](CC(N)=O)NC(=O)[C@H](C(C)C)NC(=O)[C@@H](Cc3ccccc3)NC2=O)cc1` (stereo partly drawn), the ED came out at 0.48 nM/kg in test [1] and 0.81 nM/kg in test [2].

Turning to `CCOc1ccc(C[C@H]2NC(=O)CC3(CCCCC3)SSC[C@H](C(=O)N3CCCC3C(=O)N[C@@H](CCCN=C(N)N)C(=O)NCCNC(=O)[C@H](N)CCCN=C(N)N)NC(=O)[C@@H](CC(N)=O)NC(=O)[C@H]([C@H](C)CC)NC(=O)[C@@H](Cc3ccccc3)NC2=O)cc1` (stereo partly drawn), the ED turned out to be 0.36 nM/kg in test [1] and 0.57 nM/kg in test [2].

Regarding `CC(C)C[C@H]1NC(=O)CC2(CCCCC2)SSC[C@H](C(=O)NCCNC(=O)C(N)CCCN=C(N)N)NC(=O)[C@@H](CC(N)=O)NC(=O)[C@H](C(C)C)NC(=O)[C@@H](Cc2ccccc2)NC1=O` (stereo partly drawn), the ED is 58 nM/kg in test [1] and above 234 nM/kg in test [2].

Turning to `CC(C)[C@@H]1NC(=O)[C@@H](Cc2ccccc2)NC(=O)[C@@H](Cc2ccccc2)NC(=O)CC2(CCCCC2)SSC[C@H](C(=O)NCCNC(=O)C(N)CCCN=C(N)N)NC(=O)[C@@H](CC(N)=O)NC1=O` (stereo partly drawn), the values for the ED in test [1] and in test [2] were 1.7 nM/kg and 8.4 nM/kg, respectively.

`CCOc1ccc(C[C@@H]2NC(=O)CC3(CCCCC3)SSC[C@H](C(=O)NCCNC(=O)C(N)CCCN=C(N)N)NC(=O)[C@@H](CC(N)=O)NC(=O)[C@H](C(C)C)NC(=O)[C@@H](Cc3ccccc3)NC2=O)cc1` (stereo partly drawn): the ED in test [1] was 0.76 nM/kg; in test [2], 27 nM/kg.

Take `CCOc1ccc(C[C@H]2NC(=O)CC3(CCCCC3)SSC[C@H](C(=O)N[C@H](CCCN=C(N)N)C(=O)NCC(=O)NCCN)NC(=O)[C@@H](CC(N)=O)NC(=O)[C@H](C(C)C)NC(=O)[C@@H](Cc3ccccc3)NC2=O)cc1`: the ED in test [1] is 0.59 nM/kg; in test [2], 0.65 nM/kg.

For the compound `CC[C@H](C)[C@H]1NC(=O)CC2(CCCCC2)SSC[C@H](C(=O)NCCNC(=O)C(N)CCCN=C(N)N)NC(=O)[C@@H](CC(N)=O)NC(=O)[C@H](C(C)C)NC(=O)[C@@H](Cc2ccccc2)NC1=O` (stereo partly drawn), the ED is 47 nM/kg in test [1] and 100 nM/kg in test [2].

For the compound `CCOc1ccc(C[C@H]2NC(=O)CC3(CCCCC3)SSC[C@H](C(=O)NCCNC(=O)[C@H](N)CCCCN)NC(=O)[C@@H](CC(N)=O)NC(=O)[C@H](C(C)C)NC(=O)[C@@H](Cc3ccccc3)NC2=O)cc1`, the ED in test [1] is 0.82 nM/kg; in test [2], 1.2 nM/kg.

For `CCOc1ccc(C[C@H]2NC(=O)CC3(CCCCC3)SSC[C@H](C(=O)N3CCCC3C(=O)NCCNC(=O)[C@@H](N)CCCN)NC(=O)[C@@H](CC(N)=O)NC(=O)[C@H](C(C)C)NC(=O)[C@@H](Cc3ccccc3)NC2=O)cc1` (stereo partly drawn), the ED was found to be 0.95 nM/kg in test [1] and 0.82 nM/kg in test [2].

On to `CCOc1ccc(C[C@H]2NC(=O)CC3(CCCCC3)SSC[C@H](C(=O)N3CCCC3C(=O)N[C@H](CCCN=C(N)N)C(=O)NCCNC(=O)[C@H](N)CCCN=C(N)N)NC(=O)[C@@H](CC(N)=O)NC(=O)[C@H](C(C)C)NC(=O)[C@@H](Cc3ccccc3)NC2=O)cc1` (stereo partly drawn), for which the ED was 0.51 nM/kg in test [1] and 1.4 nM/kg in test [2].

Regarding `CCOc1ccc(C[C@H]2NC(=O)CC3(CCCCC3)SSC[C@H](C(=O)NCCNC(=O)[C@@H](N)CCCN)NC(=O)[C@@H](CC(N)=O)NC(=O)[C@H](C(C)C)NC(=O)[C@@H](Cc3ccccc3)NC2=O)cc1`, the ED amounted to 0.59 nM/kg in test [1] and 4 nM/kg in test [2].

Consider `CCOc1ccc(C[C@H]2NC(=O)CC3(CCCCC3)SSC[C@H](C(=O)NCCNC(=O)[C@H](N)CCCN)NC(=O)[C@@H](CC(N)=O)NC(=O)[C@H](C(C)C)NC(=O)[C@@H](Cc3ccccc3)NC2=O)cc1`, for which the ED in test [1] was 1.06 nM/kg; in test [2] it was 1.9 nM/kg.

With `CCOc1ccc(C[C@H]2NC(=O)CC3(CCCCC3)SSC[C@H](C(=O)N[C@H](CCCN=C(N)N)C(=O)NCC(=O)NCCNC(=O)[C@H](N)CCCN=C(N)N)NC(=O)[C@@H](CC(N)=O)NC(=O)[C@H](C(C)C)NC(=O)[C@@H](Cc3ccccc3)NC2=O)cc1`, the ED in test [1] amounted to 0.73 nM/kg; in test [2], 0.91 nM/kg.

(Values after ChEMBL document CHEMBL1125323, “Potent V2/V1a vasopressin antagonists with C-terminal ethylenediamine-linked retro-amino acids” (J Med Chem, 1992).)
